Test results reported in ChEMBL document CHEMBL4257473, “Design, synthesis and antibacterial evaluation of a polycationic calix[4]arene derivative alone and in combination with antibiotics” (Medchemcomm, 2018).
In brackets after ≈: the same amount, converted by molar mass.

Experiments:
Type in all cases: functional
Staphylococcus aureus [1] = assay: Antibacterial activity against Staphylococcus aureus ATCC 6538 after 24 hrs by microbroth dilution method; details: ATCC 6538, 24 h
Procedure, shortened: (§1)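 Broth microdilution per NCCLS guidelines in Mueller Hinton broth, from overnight cultures. Final inoculum 5×10^5 CFU mL⁻¹. Calixarene tested at 1–1024 μg mL⁻¹, ofloxacin 0.06–2048, chloramphenicol 1–2048, tetracycline 0.03–128 μg mL⁻¹. Plates incubated 37 °C for 24 h. MIC is the lowest concentration with no visible growth. Triplicate, with growth control, and modal value reported.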

Staphylococcus aureus [2] = assay: Antibacterial activity against methicillin-resistant Staphylococcus aureus 15 after 24 hrs by microbroth dilution method; details: Staphylococcus aureus, 15, 24 h; procedure, shortened: as §1
[3] = test system: Staphylococcus epidermidis; assay: Antibacterial activity against Staphylococcus epidermidis ATCC 35984 after 24 hrs by microbroth dilution method; details: ATCC 35984, 24 h
Procedure, shortened: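 Broth microdilution per NCCLS guidelines in Mueller Hinton broth, overnight culture inoculated at final 5×10^5 CFU mL⁻¹. Calixarene tested at 1-1024 µg mL⁻¹. Incubation 37 °C for 24 h. MIC taken as the lowest concentration with no visible growth. Growth control included, triplicate runs, modal value reported.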

[4] = test system: Staphylococcus epidermidis; assay: Antibacterial activity against methicillin-resistant Staphylococcus epidermidis 57 after 24 hrs by microbroth dilution method; details: Staphylococcus epidermidis, 57, 24 h; procedure, shortened: as §1
Pseudomonas aeruginosa [5] = assay: Antibacterial activity against Pseudomonas aeruginosa ATCC 9027 after 24 hrs by microbroth dilution method; details: ATCC 9027, 24 h; procedure, shortened: as §1
Pseudomonas aeruginosa [6] = assay: Antibacterial activity against Pseudomonas aeruginosa isolate 1 after 24 hrs by microbroth dilution method; details: isolate 1, 24 h; procedure, shortened: as §1
Staphylococcus aureus [7] = assay: Bactericidal activity against Staphylococcus aureus ATCC 6538 incubated for 24 hrs followed by replating on Mueller hinton agar plates and measured after 24 hrs; details: ATCC 6538, 24 h
Procedure, shortened: (§2)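 MBC follows the broth microdilution MIC step (MHB, 5×10^5 CFU mL⁻¹, 37 °C, 24 h). 15 µL from every clear MIC well is seeded onto Mueller Hinton agar and incubated 37 °C for 24 h. MBC is the lowest concentration giving no growth. At least three replicates, and modal value reported.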

Staphylococcus aureus [8] = assay: Bactericidal activity against methicillin-resistant Staphylococcus aureus 15 incubated for 24 hrs followed by replating on Mueller hinton agar plates and measured after 24 hrs; details: Staphylococcus aureus, 15, 24 h; procedure, shortened: as §2
[9] = test system: Staphylococcus epidermidis; assay: Bactericidal activity against Staphylococcus epidermidis ATCC 35984 incubated for 24 hrs followed by replating on Mueller hinton agar plates and measured after 24 hrs; details: ATCC 35984, 24 h; procedure, shortened: as §2
[10] = test system: Staphylococcus epidermidis; assay: Bactericidal activity against methicillin-resistant Staphylococcus epidermidis 57 incubated for 24 hrs followed by replating on Mueller hinton agar plates and measured after 24 hrs; details: Staphylococcus epidermidis, 57, 24 h; procedure, shortened: as §2
Pseudomonas aeruginosa [11] = assay: Bactericidal activity against Pseudomonas aeruginosa ATCC 9027 incubated for 24 hrs followed by replating on Mueller hinton agar plates and measured after 24 hrs; details: ATCC 9027, 24 h
Procedure, shortened: (§3)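 MBC follows a broth microdilution MIC run (Mueller Hinton broth, 5×10^5 CFU mL⁻¹, 37 °C, 24 h). 15 µL from every clear well is seeded onto Mueller Hinton agar and incubated at 37 °C for 24 h. MBC is the lowest concentration giving no growth. At least three replicates, modal result used.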

Pseudomonas aeruginosa [12] = assay: Bactericidal activity against Pseudomonas aeruginosa isolate 1 incubated for 24 hrs followed by replating on Mueller hinton agar plates and measured after 24 hrs; details: isolate 1, 24 h; procedure, shortened: as §3
[13] = test system: Staphylococcus epidermidis; assay: Potency index, ratio of ofloxacin MIC to test compound MIC for Staphylococcus epidermidis 57
[14] = test system: Staphylococcus epidermidis; assay: Potency index, ratio of ofloxacin MBC to test compound MBC for Staphylococcus epidermidis 57
Pseudomonas aeruginosa [15] = assay: Potency index, ratio of ofloxacin MBC to test compound MBC for Pseudomonas aeruginosa isolate 1
Staphylococcus aureus [16] = assay: Potency index, ratio of chloramphenicol MIC to test compound MIC for methicillin-resistant Staphylococcus aureus 15
Staphylococcus aureus [17] = assay: Potency index, ratio of chloramphenicol MBC to test compound MBC for methicillin-resistant Staphylococcus aureus 15
[18] = test system: Staphylococcus epidermidis; assay: Potency index, ratio of chloramphenicol MIC to test compound MIC for Staphylococcus epidermidis ATCC 35984
[19] = test system: Staphylococcus epidermidis; assay: Potency index, ratio of chloramphenicol MBC to test compound MBC for Staphylococcus epidermidis ATCC 35984
[20] = test system: Staphylococcus epidermidis; assay: Potency index, ratio of chloramphenicol MIC to test compound MIC for Staphylococcus epidermidis 57
[21] = test system: Staphylococcus epidermidis; assay: Potency index, ratio of chloramphenicol MBC to test compound MBC for Staphylococcus epidermidis 57
Pseudomonas aeruginosa [22] = assay: Potency index, ratio of chloramphenicol MIC to test compound MIC for Pseudomonas aeruginosa isolate 1
Pseudomonas aeruginosa [23] = assay: Potency index, ratio of chloramphenicol MBC to test compound MBC for Pseudomonas aeruginosa isolate 1
Staphylococcus aureus [24] = assay: Antibacterial activity against Staphylococcus aureus ATCC 6538 assessed as FIC index after overnight incubation in presence of ofloxacin by checkerboard assay
Procedure, shortened: (§4)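 Checkerboard combination of the calixarene with each antibiotic, each agent at final 2 to 0.015 times its MIC, giving 64 combinations. Inoculum prepared in Mueller Hinton broth and added at final 5×10^5 CFU mL⁻¹. Plates incubated overnight at 37 °C, then FICI calculated from the combination MICs.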

Staphylococcus aureus [25] = assay: Antibacterial activity against methicillin-resistant Staphylococcus aureus 15 assessed as FIC index after overnight incubation in presence of ofloxacin by checkerboard assay
Procedure, shortened: (§5)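 Checkerboard combinations of calixarene with antibiotic, each at final concentrations from 2 to 0.015 × its MIC, giving 64 combinations per plate. Inoculum prepared in MHB, final 5×10^5 CFU mL⁻¹. Incubated overnight at 37 °C. Fractional inhibitory concentration index calculated from the combination MICs.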

[26] = test system: Staphylococcus epidermidis; assay: Antibacterial activity against Staphylococcus epidermidis ATCC 35984 assessed as FIC index after overnight incubation in presence of ofloxacin by checkerboard assay; procedure, shortened: as §4
[27] = test system: Staphylococcus epidermidis; assay: Antibacterial activity against methicillin-resistant Staphylococcus epidermidis 57 assessed as FIC index after overnight incubation in presence of ofloxacin by checkerboard assay; procedure, shortened: as §5
Pseudomonas aeruginosa [28] = assay: Antibacterial activity against Pseudomonas aeruginosa ATCC 9027 assessed as FIC index after overnight incubation in presence of ofloxacin by checkerboard assay; procedure, shortened: as §4
Pseudomonas aeruginosa [29] = assay: Antibacterial activity against Pseudomonas aeruginosa isolate 1 assessed as FIC index after overnight incubation in presence of ofloxacin by checkerboard assay; procedure, shortened: as §4
Staphylococcus aureus [30] = assay: Antibacterial activity against Staphylococcus aureus ATCC 6538 assessed as FIC index after overnight incubation in presence of chloramphenicol by checkerboard assay; procedure, shortened: as §4
[31] = test system: Staphylococcus epidermidis; assay: Antibacterial activity against Staphylococcus epidermidis ATCC 35984 assessed as FIC index after overnight incubation in presence of chloramphenicol by checkerboard assay; procedure, shortened: as §5
Pseudomonas aeruginosa [32] = assay: Antibacterial activity against Pseudomonas aeruginosa ATCC 9027 assessed as FIC index after overnight incubation in presence of chloramphenicol by checkerboard assay; procedure, shortened: as §4
Pseudomonas aeruginosa [33] = assay: Antibacterial activity against Pseudomonas aeruginosa isolate 1 assessed as FIC index after overnight incubation in presence of chloramphenicol by checkerboard assay; procedure, shortened: as §4
Staphylococcus aureus [34] = assay: Antibacterial activity against Staphylococcus aureus ATCC 6538 assessed as FIC index after overnight incubation in presence of tetracycline by checkerboard assay; procedure, shortened: as §4
Staphylococcus aureus [35] = assay: Antibacterial activity against methicillin-resistant Staphylococcus aureus 15 assessed as FIC index after overnight incubation in presence of tetracycline by checkerboard assay; procedure, shortened: as §5
[36] = test system: Staphylococcus epidermidis; assay: Antibacterial activity against methicillin-resistant Staphylococcus epidermidis 57 assessed as FIC index after overnight incubation in presence of tetracycline by checkerboard assay; procedure, shortened: as §5
Pseudomonas aeruginosa [37] = assay: Antibacterial activity against Pseudomonas aeruginosa ATCC 9027 assessed as FIC index after overnight incubation in presence of tetracycline by checkerboard assay; procedure, shortened: as §5
Pseudomonas aeruginosa [38] = assay: Antibacterial activity against Pseudomonas aeruginosa isolate 1 assessed as FIC index after overnight incubation in presence of tetracycline by checkerboard assay; procedure, shortened: as §4

SMILES: CCCOc1c2cc(C[N+](C)(CCO)CCO)cc1Cc1cc(C[N+](C)(CCO)CCO)cc(c1OCCC)Cc1cc(C[N+](C)(CCO)CCO)cc(c1OCCC)Cc1cc(C[N+](C)(CCO)CCO)cc(c1OCCC)C2.[Cl-].[Cl-].[Cl-].[Cl-]
- MIC (Staphylococcus aureus [1]): 4 µg/mL
- MIC (Staphylococcus aureus [2]): 4 µg/mL
- MIC [3]: 4 µg/mL
- MIC [4]: 4 µg/mL
- MIC (Pseudomonas aeruginosa [5]): 128 µg/mL
- MIC (Pseudomonas aeruginosa [6]): 256 µg/mL
- MBC (Staphylococcus aureus [7]): 8 µg/mL
- MBC (Staphylococcus aureus [8]): 8 µg/mL
- MBC [9]: 8 µg/mL
- MBC [10]: 8 µg/mL
- MBC (Pseudomonas aeruginosa [11]): 256 µg/mL
- MBC (Pseudomonas aeruginosa [12]): 256 µg/mL
- Ratio [13]: 131
- Ratio [14]: 262
- Ratio (Pseudomonas aeruginosa [15]): 2
- Ratio (Staphylococcus aureus [16]): 2
- Ratio (Staphylococcus aureus [17]): 16
- Ratio [18]: 4
- Ratio [19]: 16
- Ratio [20]: 2
- Ratio [21]: 32
- Ratio (Pseudomonas aeruginosa [22]): 2
- Ratio (Pseudomonas aeruginosa [23]): 4
- fractional inhibitory concentration index (FICI) (Staphylococcus aureus [24]): 1.25
- fractional inhibitory concentration index (FICI) (Staphylococcus aureus [25]): 1
- fractional inhibitory concentration index (FICI) [26]: 1.25
- fractional inhibitory concentration index (FICI) [27]: 1
- fractional inhibitory concentration index (FICI) (Pseudomonas aeruginosa [28]): 1.06
- fractional inhibitory concentration index (FICI) (Pseudomonas aeruginosa [29]): 0.62
- fractional inhibitory concentration index (FICI) (Staphylococcus aureus [30]): 1.12
- fractional inhibitory concentration index (FICI) [31]: 1.03
- fractional inhibitory concentration index (FICI) (Pseudomonas aeruginosa [32]): 0.62
- fractional inhibitory concentration index (FICI) (Pseudomonas aeruginosa [33]): 0.53
- fractional inhibitory concentration index (FICI) (Staphylococcus aureus [34]): 1.48
- fractional inhibitory concentration index (FICI) (Staphylococcus aureus [35]): 1.03
- fractional inhibitory concentration index (FICI) [36]: 1.03
- fractional inhibitory concentration index (FICI) (Pseudomonas aeruginosa [37]): 1.06
- fractional inhibitory concentration index (FICI) (Pseudomonas aeruginosa [38]): 0.56

SMILES: O=C(N[C@H](CO)[C@H](O)c1ccc([N+](=O)[O-])cc1)C(Cl)Cl [CHLORAMPHENICOL]
- MIC (Staphylococcus aureus [1]): 4 µg/mL (≈ 12.4 µM)
- MIC (Staphylococcus aureus [2]): 8 µg/mL (≈ 24.8 µM)
- MIC [3]: 16 µg/mL (≈ 49.5 µM)
- MIC [4]: 8 µg/mL (≈ 24.8 µM)
- MIC (Pseudomonas aeruginosa [5]): 64 µg/mL (≈ 198 µM)
- MIC (Pseudomonas aeruginosa [6]): 512 µg/mL (≈ 1580 µM)
- MBC (Staphylococcus aureus [7]): 8 µg/mL (≈ 24.8 µM)
- MBC (Staphylococcus aureus [8]): 128 µg/mL (≈ 396 µM)
- MBC [9]: 128 µg/mL (≈ 396 µM)
- MBC [10]: 256 µg/mL (≈ 792 µM)
- MBC (Pseudomonas aeruginosa [11]): 128 µg/mL (≈ 396 µM)
- MBC (Pseudomonas aeruginosa [12]): 1020 µg/mL (≈ 3170 µM)

SMILES: CC1COc2c(N3CCN(C)CC3)c(F)cc3c(=O)c(C(=O)O)cn1c23 (stereo not drawn) [OFLOXACIN]
- MIC (Staphylococcus aureus [1]): 0.25 µg/mL (≈ 0.692 µM)
- MIC (Staphylococcus aureus [2]): 512 µg/mL (≈ 1420 µM)
- MIC [3]: 0.25 µg/mL (≈ 0.692 µM)
- MIC [4]: 512 µg/mL (≈ 1420 µM)
- MIC (Pseudomonas aeruginosa [6]): 256 µg/mL (≈ 708 µM)
- MBC (Staphylococcus aureus [7]): 0.5 µg/mL (≈ 1.38 µM)
- MBC (Staphylococcus aureus [8]): > 2050 µg/mL
- MBC [9]: 0.5 µg/mL (≈ 1.38 µM)
- MBC [10]: > 2050 µg/mL
- MBC (Pseudomonas aeruginosa [11]): 2 µg/mL (≈ 5.53 µM)
- MBC (Pseudomonas aeruginosa [12]): 512 µg/mL (≈ 1420 µM)

SMILES: CN(C)[C@@H]1C(O)=C(C(N)=O)C(=O)[C@@]2(O)C(O)=C3C(=O)c4c(O)cccc4[C@@](C)(O)[C@H]3C[C@@H]12 [TETRACYCLINE]
- MIC (Staphylococcus aureus [1]): 0.125 µg/mL (≈ 0.281 µM)
- MIC (Staphylococcus aureus [2]): 1 µg/mL (≈ 2.25 µM)
- MIC [3]: 0.5 µg/mL (≈ 1.13 µM)
- MIC [4]: 1 µg/mL (≈ 2.25 µM)
- MIC (Pseudomonas aeruginosa [5]): 16 µg/mL (≈ 36 µM)
- MIC (Pseudomonas aeruginosa [6]): 16 µg/mL (≈ 36 µM)
- MBC (Staphylococcus aureus [7]): 4 µg/mL (≈ 9 µM)
- MBC (Staphylococcus aureus [8]): 16 µg/mL (≈ 36 µM)
- MBC [9]: 8 µg/mL (≈ 18 µM)
- MBC [10]: 16 µg/mL (≈ 36 µM)
- MBC (Pseudomonas aeruginosa [11]): 32 µg/mL (≈ 72 µM)
- MBC (Pseudomonas aeruginosa [12]): 32 µg/mL (≈ 72 µM)
